Test [1] addresses GABA-A receptor; anion channel. The experiment in a line: The concentration required to inhibit 50% of binding of [35S]TBPS to Gamma-aminobutyric acid A receptor to rat whole brain membranes. It is filed as cell membranes.
The subject of test [2] is Mus musculus. The experiment in a line: Hypnotic dose was determined by observing loss of righting reflex for a minimum period of 30 sec in 50% of treated mice after i.v. administration. Type of test: functional. The procedure, abridged:
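Male CFLP mice (25–35 g), tested in the light period. Groups of eight received an i.v. lateral tail vein injection over 10 s (10 mL kg-1) on a μmol/kg dose series, e.g. 2–16, with extra doses added. Vehicle was saline for amine salts; standards were in HPCD/saline, emulsion or saline. HD50 with 95% confidence limits was obtained by probit analysis of the fraction showing LRR ≥30 s.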

Test [3] concerns the target GABA-A receptor; anion channel (Bos taurus) (UniProt P10063+P08220+P20237+P08219+P10064+P22300). The experiment in a line: Concentration required to potentiate GABA-evoked currents in voltage-clamped bovine chromaffin cells by 300%. It is filed as functional. The procedure, abridged:
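Adult bovine chromaffin cells, primary culture, recorded 4 h to 2 days after plating. Whole-cell patch clamp, continuous superfusion with 140 mM NaCl, 2.8 mM KCl, 2 mM MgCl2, 1 mM CaCl2, 10 mM HEPES (pH 7.2). CsCl-based pipette solution, room temperature (18–22 °C). Currents filtered at 500 Hz. Steroid concentration enhancing the GABA-evoked response by 300% of control was interpolated; mean ± SEM of N cells.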

As a reminder, the IC50 is the concentration needed to halve the response being measured. In test [1], `CC(=O)[C@H]1CC[C@H]2[C@@H]3CC[C@H]4C[C@H](O)[C@@H](N5CCO[C@H](C)C5)C[C@]4(C)[C@H]3C(=O)C[C@]12C` showed an IC50 of 1.14 µM. In addition, the HD50 in test [2] was 17 µM/kg.

As to `CC[C@H]1CN([C@H]2C[C@@]3(C)[C@@H](CC[C@H]4[C@@H]5CC[C@H](C(C)=O)[C@@]5(C)CC(=O)[C@@H]43)C[C@@H]2O)CCO1`, the IC50 in test [1] is 1.49 µM. In test [2], this compound had an HD50 of 15.1 µM/kg.

Take `CCO[C@H]1C[C@@]2(C)[C@@H](CC[C@@H]3[C@@H]2[C@H](N(C)C)C[C@]2(C)[C@@H](C(C)=O)CC[C@@H]32)C[C@@H]1O` [MINAXOLONE]: the HD50 in test [2] amounted to 7.3 µM/kg.

In the case of `CC1(C)CN([C@H]2C[C@@]3(C)[C@@H](CC[C@@H]4[C@@H]3CC[C@]3(C)[C@@H](C(=O)CO)CC[C@@H]43)C[C@@H]2O)CCO1`, in test [3], the POT is 310 nM. Moreover, the IC50 in test [1] turned out to be 0.267 µM. In addition, the HD50 in test [2] came to 18.4 µM/kg.

As for `CC1(C)CN([C@H]2C[C@@]3(C)[C@@H](CC[C@@H]4[C@@H]3CC[C@]3(C)[C@@H](C(=O)CCl)CC[C@@H]43)C[C@@H]2O)CCO1`, the POT in test [3] came to 380 nM. For the same compound, the IC50 in test [1] was 0.039 µM. The HD50 in test [2] worked out at 17.6 µM/kg.

Compound `CC(=O)[C@H]1CC[C@H]2[C@@H]3CC[C@H]4C[C@H](O)[C@@H](N5CCSCC5)C[C@]4(C)[C@H]3CC[C@]12C` displayed an HD50 in test [2] of 40.5 µM/kg.

As for `CC(=O)[C@H]1CC[C@H]2[C@@H]3CC[C@H]4C[C@H](O)[C@@H](N5CCOCC5)C[C@]4(C)[C@H]3CC[C@]12C`, in test [3], the POT came to 215 nM. Further, the HD50 in test [2] came out at 22.2 µM/kg.

Take `CC(=O)SCC(=O)[C@H]1CC[C@H]2[C@@H]3CC[C@H]4C[C@H](O)[C@@H](N5CCOCC5)C[C@]4(C)[C@H]3CC[C@]12C`: the IC50 in test [1] was 0.235 µM. Moreover, the HD50 in test [2] stood at 33.8 µM/kg.

In turn, `CC(=O)[C@H]1CC[C@H]2[C@@H]3CC[C@H]4C[C@H](O)[C@@H](N5CCSCC5)C[C@]4(C)[C@H]3C(=O)C[C@]12C` returned an IC50 in test [1] of 1.39 µM. Besides, the HD50 in test [2] amounted to 20 µM/kg.

In the case of `CCC[C@@H]1CN([C@H]2C[C@@]3(C)[C@@H](CC[C@H]4[C@@H]5CC[C@H](C(C)=O)[C@@]5(C)CC(=O)[C@@H]43)C[C@@H]2O)CCO1`, the 50% inhibitory concentration (IC50) in test [1] worked out at 0.142 µM. The compound further displayed an HD50 in test [2] of 6.4 µM/kg.

As for `CC(=O)[C@H]1CC[C@H]2[C@@H]3CC[C@H]4C[C@H](O)[C@@H](N5CCO[C@H](C)C5)C[C@]4(C)[C@H]3CC[C@]12C`, the POT in test [3] is 250 nM. The same compound had an IC50 in test [1] of 0.369 µM. The compound further returned an HD50 in test [2] of 15 µM/kg.

Consider `CC1(C)CN([C@H]2C[C@@]3(C)[C@@H](CC[C@H]4[C@@H]5CC[C@H](C(=O)CCl)[C@@]5(C)CC(=O)[C@@H]43)C[C@@H]2O)CCO1`, for which the POT in test [3] is 450 nM. The same compound displayed an IC50 in test [1] of 0.206 µM. In test [2], this compound gave an HD50 of 13.4 µM/kg.

In test [2], `CC(=O)[C@H]1CC[C@H]2[C@@H]3CC[C@H]4C[C@H](O)[C@@H](N5C[C@@H](C)O[C@@H](C)C5)C[C@]4(C)[C@H]3CC[C@]12C` showed an HD50 of 26 µM/kg.

`CC(=O)[C@H]1CC[C@H]2[C@@H]3CC[C@H]4C[C@H](O)[C@@H](N5CCO[C@H](CC(C)C)C5)C[C@]4(C)[C@H]3C(=O)C[C@]12C` displayed an IC50 in test [1] of 0.053 µM. For the same compound, in test [2], the HD50 stood at 6.5 µM/kg.

`C[C@]12C[C@H](N3CCOCC3)[C@@H](O)C[C@@H]1CC[C@H]1[C@@H]3CC[C@H](C(=O)CO)[C@@]3(C)CC(=O)[C@@H]12` registered a 50% inhibitory concentration (IC50) in test [1] of 1.16 µM. The compound further displayed an HD50 in test [2] of 198.2 µM/kg.

In turn, `CC[C@H]1CN([C@H]2C[C@@]3(C)[C@@H](CC[C@@H]4[C@@H]3CC[C@]3(C)[C@@H](C(C)=O)CC[C@@H]43)C[C@@H]2O)CCO1` displayed an HD50 in test [2] of 22.7 µM/kg.

Consider `CC(=O)[C@H]1CC[C@H]2[C@@H]3CC[C@H]4C[C@H](O)CC[C@]4(C)[C@H]3C(=O)C[C@]12C` [ALFAXALONE], for which, in test [3], the POT was found to be 700 nM. The same compound registered an HD50 in test [2] of 6.3 µM/kg.

Take `CC(=O)SCC(=O)[C@H]1CC[C@H]2[C@@H]3CC[C@H]4C[C@H](O)[C@@H](N5CCOC(C)(C)C5)C[C@]4(C)[C@H]3C(=O)C[C@]12C`: in test [3], the POT was 245 nM. Moreover, the IC50 in test [1] was determined as 0.261 µM. This compound displayed an HD50 in test [2] of 7.9 µM/kg.

Take `CCCCC1(CCCC)CN([C@H]2C[C@@]3(C)[C@@H](CC[C@H]4[C@@H]5CC[C@H](C(C)=O)[C@@]5(C)CC(=O)[C@@H]43)C[C@@H]2O)CCO1`: the IC50 in test [1] was found to be 0.053 µM. The HD50 in test [2] is 31.1 µM/kg.

`CC1(C)CN([C@H]2C[C@@]3(C)[C@@H](CC[C@H]4[C@@H]5CC[C@H](C(=O)CN=[N+]=[N-])[C@@]5(C)CC(=O)[C@@H]43)C[C@@H]2O)CCO1` displayed an IC50 in test [1] of 2.17 µM. This compound also showed an HD50 in test [2] of 10.7 µM/kg.

Take `CC(=O)OCC(=O)[C@H]1CC[C@H]2[C@@H]3CC[C@H]4C[C@H](O)[C@@H](N5CCOC(C)(C)C5)C[C@]4(C)[C@H]3CC[C@]12C`: in test [1], the IC50 was 0.387 µM. Besides, in test [2], the HD50 was found to be 16.9 µM/kg.

As to `CC(=O)[C@H]1CC[C@H]2[C@@H]3CC[C@H]4C[C@H](O)[C@@H](N5CCO[C@@H](C)C5)C[C@]4(C)[C@H]3CC[C@]12C`, in test [1], the IC50 worked out at 0.424 µM. This compound showed an HD50 in test [2] of 29 µM/kg.

With `CC(=O)[C@H]1CC[C@H]2[C@@H]3CC[C@H]4C[C@H](O)[C@@H](N5CC(C)(C)OC(C)(C)C5)C[C@]4(C)[C@H]3C(=O)C[C@]12C`, in test [1], the IC50 is 0.127 µM. In test [2], the HD50 turned out to be 8.3 µM/kg.

In the case of `C[C@]12CC[C@@H](O)C[C@@H]1CC[C@@H]1[C@@H]2CC[C@]2(C)[C@@H](C(=O)CO)CC[C@@H]12`, the POT in test [3] turned out to be 300 nM. The IC50 in test [1] came to 0.22 µM. Besides, the HD50 in test [2] worked out at 18.5 µM/kg.

`CC(=O)[C@H]1CC[C@H]2[C@@H]3CC[C@H]4C[C@H](O)[C@@H](N5CCO[C@H](Cc6ccccc6)C5)C[C@]4(C)[C@H]3C(=O)C[C@]12C` came in with an IC50 in test [1] of 0.131 µM. In test [2], the HD50 was 12.6 µM/kg.

For `CC1(C)CN([C@H]2C[C@@]3(C)[C@@H](CC[C@H]4[C@@H]5CC[C@H](C(=O)CSC#N)[C@@]5(C)CC(=O)[C@@H]43)C[C@@H]2O)CCO1`, in test [1], the IC50 stood at 0.316 µM. This compound yielded an HD50 in test [2] of 10 µM/kg.

In test [1], `CCC1(CC)CN([C@H]2C[C@@]3(C)[C@@H](CC[C@H]4[C@@H]5CC[C@H](C(C)=O)[C@@]5(C)CC(=O)[C@@H]43)C[C@@H]2O)CCO1` showed an IC50 of 0.079 µM. Moreover, the HD50 in test [2] is 12 µM/kg.

For the compound `CC(=O)[C@H]1CC[C@H]2[C@@H]3CC[C@H]4C[C@H](O)[C@@H](N5CCOC(C)(C)C5)C[C@]4(C)[C@H]3C(=O)C[C@]12C`, in test [3], the POT is 700 nM. For the same compound, the HD50 in test [2] is 9.8 µM/kg.

As to `CC[C@@H]1CN([C@H]2C[C@@]3(C)[C@@H](CC[C@@H]4[C@@H]3CC[C@]3(C)[C@@H](C(C)=O)CC[C@@H]43)C[C@@H]2O)CCO1`, the IC50 in test [1] was determined as 0.91 µM. This compound also had an HD50 in test [2] of 11.2 µM/kg.

In test [1], `CC(=O)[C@H]1CC[C@H]2[C@@H]3CC[C@H]4C[C@H](O)[C@@H](N5CCOC(c6ccccc6)(c6ccccc6)C5)C[C@]4(C)[C@H]3C(=O)C[C@]12C` gave an IC50 of 0.497 µM. Besides, the HD50 in test [2] was determined as 49.9 µM/kg.

`CCC[C@H]1CN([C@H]2C[C@@]3(C)[C@@H](CC[C@H]4[C@@H]5CC[C@H](C(C)=O)[C@@]5(C)CC(=O)[C@@H]43)C[C@@H]2O)CCO1`: the IC50 in test [1] was 0.948 µM. The HD50 in test [2] came to 10.8 µM/kg.

In the case of `CC(=O)[C@H]1CC[C@H]2[C@@H]3CC[C@H]4C[C@H](O)[C@@H](N5CC(C)(C)SC(C)(C)C5)C[C@]4(C)[C@H]3C(=O)C[C@]12C`, in test [1], the IC50 worked out at 0.231 µM. The HD50 in test [2] worked out at 61.8 µM/kg.

Take `CC(=O)[C@H]1CC[C@H]2[C@@H]3CC[C@H]4C[C@H](O)[C@@H](N5CCO[C@@H](Cc6ccccc6)C5)C[C@]4(C)[C@H]3C(=O)C[C@]12C`: the IC50 in test [1] was 0.1 µM. This compound registered an HD50 in test [2] of 12.8 µM/kg.

Compound `CC(=O)[C@H]1CC[C@H]2[C@@H]3CC[C@H]4C[C@H](O)[C@@H](N5CCSC(C)(C)C5)C[C@]4(C)[C@H]3CC[C@]12C` had an IC50 in test [1] of 0.115 µM. Besides, the HD50 in test [2] was determined as 51.9 µM/kg.

`C[C@]12C[C@H](N3CCOCC3)[C@@H](O)C[C@@H]1CC[C@@H]1[C@@H]2CC[C@]2(C)[C@@H](C(=O)CBr)CC[C@@H]12`: the IC50 in test [1] stood at 0.148 µM. The same compound showed an HD50 in test [2] of 22.8 µM/kg.

The values above are taken from ChEMBL document CHEMBL1130383, “Anesthetic activity of novel water-soluble 2 beta-morpholinyl steroids and their modulatory effects at GABAA receptors” (J Med Chem, 1997).
